Assay results from ChEMBL document CHEMBL3091462 (J Nat Prod, 2013).
Activity calls are given as the source filed them. The rule behind the calls is not given here.

Key:
HCT-116 [1] = assay: Cell cycle arrest in human HCT116 cells assessed as accumulation at G2/M phase at 0.1 uM after 48 hrs using propidium iodide staining by flow cytometry (reference value: 7.1 +/- 0.3%); format: functional
SW-620 [2] = assay: Cell cycle arrest in human SW620 cells assessed as accumulation at G0/G1 phase at 2 uM after 48 hrs using propidium iodide staining by flow cytometry (reference value: 47.8 +/- 1.2%); format: functional
SW-620 [3] = assay: Decrease of cyclin E expression in human SW620 cells after 24 hrs by immunoblotting; format: functional, cell-based
Procedure, shortened: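 HCT-116 or SW-620 cells exposed to 0–10 μM for 24 h. Cells lysed in Tris/NaCl/EDTA/1% Triton X-100 buffer with protease and phosphatase inhibitors at 4 °C, protein measured by BCA. Lysates run on 10–12.5% SDS-PAGE and immunoblotted, ECL detection. Cdk2, cyclin A and cyclin E antibodies used at 1:500; β-actin as loading control.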

HCT-116 [4] = assay: Induction of apoptosis in human HCT116 cells at 5 uM after 48 hrs using Annexin V-FITC and propidium iodide staining by flow cytometry (reference value: 7.6 +/- 3%); format: functional
Procedure, shortened: (§1)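 Subconfluent cells in RPMI 1640 + 10% FBS treated with 0–10 μM for 48 h. Harvested cells incubated 10 min with FITC-annexin V/PI, then analysed by flow cytometry (488/525 nm for annexin V-FITC, 488/675 nm for PI). Reported as % apoptotic cells, means ± SD of three experiments in triplicate.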

HCT-116 [5] = assay: Cytotoxicity against human HCT116 cells expressing p21 siRNA at 10 uM after 24 hrs by trypan blue staining; format: functional, cell-based
Procedure, shortened: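 Cells plated at 5 × 10^4 per well and transfected 4 h with 100 nM p21 or scrambled siRNA in OPTI-MEM, then grown 24 h in complete medium. Exposed to 10 μM for 24 h. Viability by trypan blue exclusion and direct counting. Means ± SD, three experiments in triplicate, compared with the scrambled-siRNA group.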

HCT-116 [6] = assay: Cell cycle arrest in human HCT116 cells assessed as accumulation at G2/M phase at 0.5 uM after 48 hrs using propidium iodide staining by flow cytometry (reference value: 7.1 +/- 0.3%); format: functional
SW-620 [7] = assay: Effect on Cdk inhibitor gene expression in p53 deficient human SW620 cells at 0.5 to 10 uM after 24 hrs by immunoblotting; format: functional, cell-based
SW-620 [8] = assay: Cytotoxicity against human SW620 cells assessed as cell viability at 0.1 to 2 uM after 24 to 72 hrs; format: functional, cell-based
Procedure, shortened: (§2)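 Cells seeded at 10^5 per well in RPMI 1640/10% FBS at 37 °C. Subconfluent cells exposed to 0, 0.1, 0.5, 1, 2, 5 or 10 μM for 48 h, or to 10 μM for 24, 48 and 72 h; ethanol vehicle, at most 0.01% v/v final. Cells trypsinized and counted by hemocytometer. Viability as % of control, means ± SD, three experiments in triplicate.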

SW-620 [9] = assay: Cell cycle arrest in human SW620 cells assessed as accumulation at S phase at 0.5 uM after 48 hrs using propidium iodide staining by flow cytometry (reference value: 43.1 +/- 1%); format: functional
HCT-116 [10] = assay: Increase of p21 expression in human HCT116 cells at 0.1 to 10 uM after 24 hrs by immunoblotting; format: functional, cell-based
Procedure, shortened: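 HCT-116 or SW-620 cells treated with 0–10 μM for 24 h. Lysates probed for p21 by SDS-PAGE immunoblotting with ECL detection; β-actin as loading control.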

HCT-116 [11] = assay: Cell cycle arrest in human HCT116 cells assessed as accumulation at S phase after 48 hrs using propidium iodide staining by flow cytometry; format: functional, cell-based
SW-620 [12] = assay: Cytotoxicity against human SW620 cells assessed as cell death at 2 uM after 48 hrs; format: functional, cell-based; procedure, shortened: as §2
HCT-116 [13] = assay: Cytotoxicity against human HCT116 cells assessed as inhibition of cell viability at 10 uM after 24 hrs; details: HCT-116, 24 h
HCT-116 [14] = assay: Cytotoxicity against human HCT116 cells after 24 to 72 hrs; format: functional, cell-based; procedure, shortened: as §2
SW-620 [15] = assay: Cytotoxicity against human SW620 cells assessed as cell viability at 10 uM after 48 to 72 hrs; format: functional, cell-based; procedure, shortened: as §2
SW-620 [16] = assay: Induction of apoptosis in human SW620 cells at 5 uM after 48 hrs using Annexin V-FITC and propidium iodide staining by flow cytometry (reference value: 3.8 +/- 2.1%); format: functional; procedure, shortened: as §1
SW-620 [17] = assay: Effect on p27 expression in p53 deficient human SW620 cells at 0.5 to 10 uM after 24 hrs by immunoblotting; format: functional, cell-based
SW-620 [18] = assay: Cell cycle arrest in human SW620 cells assessed as accumulation at G2/M phase at 0.5 uM after 48 hrs using propidium iodide staining by flow cytometry (reference value: 9.1 +/- 0.3%); format: functional
HCT-116 [19] = assay: Induction of apoptosis in human HCT116 cells assessed as reduction of Bcl-2 protein expression at 0.1 to 10 uM after 24 hrs by immunoblotting; format: functional, cell-based
Procedure, shortened: (§3)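 HCT-116 or SW-620 cells treated with 0–10 μM for 24 h, lysed, and run on 15% SDS-PAGE immunoblots. Probed for Bcl-2 (1:1000), Bax (1:500), caspase-9/-3 and their cleaved forms (1:1000), and β-actin (1:1000). Bands quantified by densitometry; means ± SD of three experiments in duplicate.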

HCT-116 [20] = assay: Cell cycle arrest in human HCT116 cells assessed as accumulation at G2/M phase at 1 uM after 48 hrs using propidium iodide staining by flow cytometry (reference value: 7.1 +/- 0.3%); format: functional
HCT-116 [21] = assay: Induction of apoptosis in human HCT116 cells assessed as increase of Bax protein expression after 24 hrs by immunoblotting; format: functional, cell-based; procedure, shortened: as §3
SW-620 [22] = assay: Cytotoxicity against human SW620 cells after 24 to 72 hrs; format: functional, cell-based; procedure, shortened: as §2

CC(C)c1cccc(=O)c(O)c1 [HINOKITIOL]
Activity (HCT-116 [1]): 7.5% | Activity (SW-620 [2]): 43.1% | Activity (SW-620 [3]): Dose-dependent effect | Activity (HCT-116 [4]): 15.6% | Activity (HCT-116 [5]): inactive | Activity (HCT-116 [6]): 8% | Activity (SW-620 [7]): inactive | Activity (SW-620 [8]): Active | Activity (SW-620 [9]): 43.3% | Activity (HCT-116 [10]): Active | Activity (HCT-116 [11]): Dose-dependent effect | Activity (SW-620 [12]): Active | inhibition of viability at 10 µM (HCT-116 [13]): 27% | IC50 (HCT-116 [14]): 4.5 µM | growth inhibition (GI) (HCT-116 [14]): Dose-dependent effect | Activity (SW-620 [15]): Active | Activity (SW-620 [16]): 53.1% | Activity (SW-620 [17]): inactive | Activity (SW-620 [18]): 8.4% | Activity (HCT-116 [19]): Active | Activity (HCT-116 [20]): 7.7% | Activity (HCT-116 [21]): Dose-dependent effect | IC50 (SW-620 [22]): 4.4 µM | growth inhibition (GI) (SW-620 [22]): Dose-dependent effect
